Most compounds without a hit are left out; they make up all but 3.9% or so of the library.
STAT1 act-1 = STAT1 signaling activators, primary screen, cell-based, HTS, luciferase reporter; NIH 3T3 STAT1-luciferase reporter, IFN-gamma, luminescence; 100% = IFN-gamma alone, no compound; activation (% of control), % at 5.5 µM; 200,000 tested, 2.6% active; AID 932, 2007;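 active = activation above the screen-wide mean activation plus 3 SD, cut at about 130% in these data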
APP 5'UTR act = activators of APP 5'UTR luciferase reporter, primary screen, SH-SY5Y cells | SH-SY5Y APP 5'UTR luciferase reporter, luminescence; zero percent = DMSO vehicle wells | activation, % at 2 µM | 190,000 tested, 1% active | AID 1276, 2008;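 active = activation above a set limit, based on mean plus 3 SD of controls, cut at about 140% in these data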
STAT1 inh = STAT1 signaling inhibitors, primary screen, cell-based, HTS, luciferase reporter; inhibition, % at 5.5 µM; NIH 3T3 STAT1-luciferase reporter, IFN-gamma, luminescence; 200,000 tested, 0.35% active; AID 920, 2007;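 active = inhibition above a set limit, the mean inhibition across all tested compounds plus 3 SD, cut at about 34% in these data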
Pf gametocyte = late stage P. falciparum gametocyte viability inhibitors, primary screen, ATP luminescence, HTS | P. falciparum stage V gametocytes, 24 h | inhibition, % at 10.9 µM | 150,000 tested, 0.065% active | AID 743093, 2013;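 active = inhibition above the mean plus 3 SD of compounds within the control limits, set per campaign, cut at about 38% in these data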
NF-kB neuron act = activators of NF-kB expression in neurons, primary screen, cell-based, HTS. human neuronal cells, NF-kB reporter expression; hits give high values. fold change at 12.5 µM. 190,000 tested, 1.6% active; in the data active = fold change above about 3.3
STAT3 act-1 = IL-6 driven STAT3 reporter potentiators, primary screen, U3A cells, luciferase, luminescence, MLSCN library; AID 871, 2007; activation (% of control), % at 5.6 µM; IL-6 STAT3-luciferase reporter; 100% = signal with IL-6 EC80 alone; 190,000 tested, 0.91% active;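 active = activation above the screen-wide mean of compound activation plus 3 SD, cut at about 130% in these data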
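Material: human STAT1-deficient U3A cells with stable STAT3-luciferase reporter / Probe or stimulus: IL-6 stimulus at 33 ng/mL final / Schedule: 1 h compound pre-exposure, 6 h IL-6 stimulation, 37 °C / Technique: luminescence / Read-out basis: percent of IL-6-only median luminescence / Control set: IL-6-only high control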
STAT3 act-2 = STAT3 reporter potentiators, retest of hits, confirmation, U3A cells, luciferase, luminescence; potentiation (% of control), % at 5.7 µM; IL-6 potentiation; U3A cells lack STAT1; 100 means same as IL-6 alone; shares compounds with STAT3 act-1; 1,200 tested, 64% active; AID 1267, 2008;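 active = percent activation of the STAT3 luciferase reporter above a set limit taken from the earlier primary screen, cut at about 130% in these data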
NFkB act STAT3ct = NF-kB reporter activators in human cells, counter-screen for STAT3 activator project | NF-kappaB reporter activation | activation (% of control), % at 5.7 µM | 1,200 tested, 11% active | shares compounds with STAT3 act-1; in the data active = activation above about 120%;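 note: reporter induced by TNF-alpha stimulation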
STAT1 act-2 = STAT1 reporter activators, IFN-gamma induced, counter-screen for STAT3 activator project, cell-based, NIH 3T3, luciferase luminescence; AID 1318, 2008; shares compounds with STAT3 act-1; NIH 3T3 STAT1-luciferase reporter; activation (% of control), % at 5.7 µM; 1,200 tested, 13% active;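 active = activation above the solvent-only control well mean plus 3 SD, set per screening run, cut at about 120% in these data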
A number is an active result; 0 = inactive; - = no result shown.

SMILES | STAT1 act-1 | APP 5'UTR act | STAT1 inh | Pf gametocyte | NF-kB neuron act | STAT3 act-1 | STAT3 act-2 | NFkB act STAT3ct | STAT1 act-2
Cc1nc(/N=C(\N)Nc2ccccc2)nc2ccccc12 | 0 | 0 | 0 | - | 0 | 165 | 157 | 0 | 0
O=P1(O)C=C(c2ccccc2)OC(c2ccccc2)=C1 | 0 | 0 | 0 | - | 0 | 136 | 145 | 0 | 127
CCOC(=O)C1(CCCc2ccccc2)CCN(C(=O)C2CCCN(C(N)=O)C2)CC1 (stereo not given) | 0 | 0 | 0 | 0 | 0 | 0 | - | - | -
[O-]/C(=C(\C(=S)Nc1cccc2ccccc12)[n+]1ccccc1)c1cccs1 | 0 | 0 | 0 | 0 | 0 | 143 | 136 | 0 | 0
COc1cc(NC(=O)CN2C(=O)COc3ccccc32)cc(OC)c1 | - | - | - | 0 | - | - | - | - | -
O=c1cc(-c2ccccc2)nc2n1Cc1ccccc1-2 | 0 | 0 | 0 | - | 0 | 154.6 | 133.4 | 0 | 0
CCc1cc2c(NCCC(=O)O)nc(C)nc2s1 | 0 | 0 | 0 | - | 0 | 158 | 140 | 0 | 0
CCOC(=O)Cn1c(=O)c(-c2ccccc2NCc2ccccc2)nc2ccccc21 | 0 | 0 | 0 | - | - | 136.0 | 0 | 0 | 0
COc1ccccc1NC(=O)CSCc1nc2ccccc2[nH]1 | 0 | 0 | 0 | 0 | 0 | 0 | - | - | -
CC(=O)c1cccc2c(O)c(C3=Nc4ccccc4C3=O)[nH]c12 | 0 | 0 | 0 | - | 4.1 | 138 | 152 | 136 | 181
CSc1nc(O)c(/C=C2\C=Nc3ccccc32)[nH]1 | 0 | 0 | 0 | 0 | 0 | 138 | 146 | 0 | 123
Cc1ccccc1NC(=O)c1ccccc1N(C)S(=O)(=O)c1ccccc1 | - | - | - | 0 | - | - | - | - | -
O=C(O)c1cccc2c(-c3ccccc3)c(-c3ccccc3)[nH]c12 | - | - | - | 0 | - | - | - | - | -
CCc1cn([C@H]2C[C@H](O)[C@@H](CO)O2)c(=O)[nH]c1=O | 0 | 0 | 0 | - | 0 | 0 | - | - | -
O=S1(=O)[C@H]2C[C@@H]3C=C[C@@]2(CN1Cc1cccc(F)c1)O3 | - | - | - | 0 | - | - | - | - | -
COc1ccccc1NS(=O)(=O)c1ccc(O)c(NC(=S)NCC2CCCO2)c1 (stereo not given) | - | - | - | 0 | - | - | - | - | -
Cc1ccc(-n2nc(C)c(NC(=O)CCl)c2C)cc1 | 0 | 0 | 0 | 0 | 0 | 0 | - | - | -
O=C(O)CC1(CC(=O)Nc2cc3ccccc3cn2)CCCCC1 | - | - | - | 0 | - | - | - | - | -
CCOC(=O)N1CCN(c2nc(C(F)(F)F)nc3c(C)cc(C)cc23)CC1 | 0 | 0 | 0 | 0 | 0 | 0 | - | - | -
O=C(Cc1coc2ccc3ccccc3c12)Nc1nnc(C2CC2)s1 | 0 | 0 | 0 | - | 0 | 153 | 148 | 0 | 0
Clc1nnc(N/N=C/c2ccccc2)c2ccccc12 | 0 | 0 | 0 | 0 | 0 | 159 | 163 | 124 | 163
COc1ccccc1-c1nnc(SCC(=O)NC2CCCCC2)o1 | 0 | 0 | 0 | - | 0 | 163 | 146 | 0 | 0
O=c1c2cccc(Cl)c2nc2n1Cc1ccccc1-2 | - | - | - | 0 | - | - | - | - | -
N#C/C(=C/c1ccccc1[N+](=O)[O-])c1nc(C2CC2)cs1 | 0 | 0 | 0 | 0 | 0 | 147.2 | 158.2 | 0 | 0
Cc1cccc2nc(CSc3nc4[nH]ncc4c(=O)n3-c3ccccc3Cl)cc(=O)n12 | 0 | 0 | 0 | 0 | 0 | 136 | 152 | 0 | 0
SMILES | STAT1 act-1 | APP 5'UTR act | STAT1 inh | Pf gametocyte | NF-kB neuron act | STAT3 act-1 | STAT3 act-2 | NFkB act STAT3ct | STAT1 act-2
CCCS(=O)(=O)N1CCCC(C(=O)Oc2ccc(C)c(C)c2)C1 (stereo not given) | - | - | - | 0 | - | - | - | - | -
FC(F)(F)c1ccc(C2Nc3cccc4cccc(c34)N2)cc1 | 0 | 0 | 0 | 0 | 0 | 142 | 160 | 0 | 0
CC(=O)Nc1ccc(S(=O)(=O)N2CC3(C)CC2CC(C)(C)C3)cc1 (stereo not given) | 0 | 0 | 0 | 0 | 0 | 137 | 0 | 0 | 0
Cc1sc2nc(SCC(=O)C(C)(C)C)n(Cc3ccco3)c(=O)c2c1C | 0 | 0 | 0 | 0 | 0 | 0 | - | - | -
COc1ccc(O)c(C(=O)c2coc(=N)c(C(=O)Nc3ccc(SC(F)F)cc3)c2)c1 | 0 | 0 | 0 | 0 | 0 | 0 | - | - | -
COc1ccc(OC)c(C2C(C(C)=O)=C(C)Nc3ncnn32)c1 (stereo not given) | - | - | - | 0 | - | - | - | - | -
O=C(Cc1c[nH]c2ccccc12)Nc1nnc(C2CC2)s1 | 0 | 0 | 0 | 0 | 0 | 137 | 168 | 0 | 0
O=C(O)COn1c(-c2ccc(Cl)cc2)nc2ccc(Cl)cc21 | 0 | 0 | 0 | 0 | 0 | 0 | - | - | -
Cc1cc2c(cc1C)CSC(c1ccc3ccccc3c1O)SC2 | 0 | 0 | 0 | - | 0 | 152 | 0 | 0 | 0
CCOC(=O)c1cnc(-c2ccccc2)nc1N1CCOCC1 | 0 | 0 | 0 | 0 | 0 | 0 | - | - | -
CN(C)c1ccc(P(=O)(Nc2cccc(C(F)(F)F)c2)N2CCOCC2)c(NC(=O)c2cccs2)c1 (stereo not given) | 0 | 0 | 0 | 0 | 0 | 140 | 0 | 0 | 0
COc1cc(NC(=O)c2cc3ccccc3o2)c(OC)cc1Br | 0 | 0 | 0 | - | 0 | 149 | 135 | 0 | 0
Cc1cc(C2=NNC(=NC3CC3)SC2)c(C)n1-c1c(C)n(C)n(-c2ccccc2)c1=O | 0 | 0 | 0 | 0 | 0 | 0 | - | - | -
CC(=O)Nc1oc(-c2cccc3ccccc23)nc1C#N | - | - | - | 0 | - | - | - | - | -
Cc1occc1-c1nnc(SCC(=O)c2c[nH]c3ccccc23)n1C | 0 | 0 | 0 | 0 | 0 | 145 | 0 | 0 | 0
O=C(Nc1nnc(SCc2ccc(Cl)cc2)s1)C1CC(=O)N(Cc2ccccc2)C1 (stereo not given) | 0 | 0 | 0 | - | 0 | 0 | - | - | -
CCc1ccc2c(c1)C(=O)c1ccccc1C2=O | 0 | 0 | 0 | - | 3.5 | 142 | 151 | 131 | 165
CCN1CCCC1CNC(=O)c1cc2c(-c3ccc(Cl)cc3)nn(C)c2s1 (stereo not given) | 0 | 0 | 0 | - | 0 | 170.1 | 155.9 | 0 | 0
Cc1cc(-c2sccc2Br)nc(-n2cccc2)n1 | 0 | 0 | 0 | 0 | 0 | 139.3 | 149.7 | 0 | 0
COc1ccc(C(=O)CNc2ccc3ccccc3c2)cc1 | 0 | 0 | 0 | 0 | 0 | 142 | 0 | 0 | 0

High-throughput results: PubChem BioAssay, several laboratories
